# Measurements as given in ChEMBL document CHEMBL4414577, “Discovery of Pyrrolo[2,3-b]pyridine (1,7-Dideazapurine) Nucleoside Analogues as Anti-Trypanosoma cruzi Agents” (J Med Chem, 2019).
# The source made the active and inactive calls. No cut-off for these calls is given here.
# Tests used:
# Trypanosoma cruzi [1] = assay: Antitrypanosomal activity against bloodstream form of Trypanosoma cruzi Y trypomastigotes measured after 24 hrs by Neubauer chamber-based light microscopic analysis; format: functional, organism-based
# [2] = Drug metabolism in dog liver microsomes assessed as CYP450-mediated metabolism by measuring parent compound remaining at 5 uM incubated for 30 mins in presence of NADPH by UPLC-MS analysis; format: ADME, Canis lupus familiaris; settings: read-out: Stability
# Method in brief: (§1)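 Compound incubated with male mouse, rat, dog or pooled human S9 fractions, with NADPH (phase I) or […], sampled at 0, 15, 30 and 60 min. Read-out is percent parent remaining. Two independent experiments of two biological replicates; diclofenac and fluconazole used as assay controls.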
# [3] = Drug metabolism in rat liver microsomes assessed as CYP450-mediated metabolism by measuring parent compound remaining at 5 uM incubated for 60 mins in presence of NADPH by UPLC-MS analysis; format: ADME; settings: read-out: Stability; method in brief: as §1
# L929 = assay: Cytotoxicity against mouse L929 cells assessed as reduction in cell viability; format: cell-based
# [4] = Toxicity in Swiss Webster mouse infected with Trypanosoma cruzi Y trypomastigotes assessed as body weight loss at 25 mg/kg, po administered twice daily for 5 days with 2 days interval for 3 cycles; format: organism-based; settings: in vivo
# Method in brief: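 Y-strain-infected male Swiss Webster mice were dosed orally for 15 days (three rounds of 5 days, 2 drug-free days between) starting at 5 dpi. Regimens were 25 mg/kg b.i.d. or benznidazole 100 mg/kg s.i.d. Weight loss was recorded as a sign of toxicity, with mortality checked daily up to 53 dpi. There were six mice per group.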
# [5] = Drug metabolism in dog liver microsomes assessed as UGT-mediated metabolism by measuring compound remaining at 5 uM incubated for 15 mins in presence of UDPGA by UPLC-MS analysis; format: ADME, Canis lupus familiaris; settings: read-out: Stability; method in brief: as §1
# Trypanosoma cruzi [6] = assay: (§2) In vivo antitrypanosomal activity against Trypanosoma cruzi Y trypomastigotes infected in Swiss mouse assessed as reduction in parasitemia at 25 mg/kg, po administered twice daily for 5 days with 2 days interval for 3 cycles and measured up to 30 days post-infection by light microscopy; format: functional, organism-based
# Method in brief: (§3)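 Male Swiss Webster mice infected i.p. with 10⁴ Y-strain bloodstream trypomastigotes; six per group. Oral gavage from 5 dpi for 15 days (three 5-day rounds, 2 days off): test compound 25 mg/kg b.i.d., benznidazole 100 mg/kg s.i.d. Parasites counted in 5 μL tail blood to 30 dpi; mortality followed to 53 dpi.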
# Cytochrome P450 [7] = biological target: T1, Cytochrome P450 (Homo sapiens, UniProt P04798+P05177+P05181+P08684+P10632+P10635+P11509+P11712+P13584+P20813+P20815+P20853+P24462+P24903+P33260+P33261+P51589+P78329+P98187+Q02928+Q08477+Q16678+Q16696+Q5TCH4+Q6VVX0+Q7Z449+Q8TAV3+Q96SQ9+Q9HB55); assay: Drug metabolism in human liver S9 fraction assessed as CYP450-mediated metabolism by measuring parent compound remaining at 5 uM incubated for 15 mins in presence of NADPH by UPLC-MS analysis; format: ADME, subcellular; settings: read-out: Stability; method in brief: as §1
# Trypanosoma cruzi [8] = assay: Antitrypanosomal activity against Trypanosoma cruzi Y amastigotes infected in Swiss mouse primary cardiac cells replenished for every 48 hrs for 168 hrs by geimsa staining based assay; format: functional, organism-based
# Method in brief: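 Primary mouse cardiac cells infected 24 h at 37 °C with Y-strain bloodstream trypomastigotes (parasite:host 10:1), washed, then exposed 168 h at 37 °C to serial dilutions, medium with compound renewed every 48 h. Giemsa stained; infected cells and parasites per infected cell scored in 200 host cells. EC50 from inhibition of infection index; two independent determinations.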
# [9] = Drug metabolism in mouse liver microsomes assessed as UGT-mediated metabolism by measuring compound remaining at 5 uM measured immediately in presence of UDPGA by UPLC-MS analysis; format: ADME; settings: read-out: Stability; method in brief: as §1
# [10] = Cytotoxicity against Swiss mouse primary cardiac cells assessed as reduction in cell viability incubated for 24 hrs by PrestoBlue dye based colorimetry
# Cytochrome P450 [11] = biological target: T1, Cytochrome P450; assay: Drug metabolism in human liver S9 fraction assessed as CYP450-mediated metabolism by measuring parent compound remaining at 5 uM incubated for 60 mins in presence of NADPH by UPLC-MS analysis; format: ADME, subcellular; settings: read-out: Stability; method in brief: as §1
# [12] = Drug metabolism in rat liver microsomes assessed as CYP450-mediated metabolism by measuring parent compound remaining at 5 uM incubated for 30 mins in presence of NADPH by UPLC-MS analysis; format: ADME; settings: read-out: Stability; method in brief: as §1
# [13] = Drug metabolism in rat liver microsomes assessed as CYP450-mediated metabolism by measuring parent compound remaining at 5 uM measured immediately in presence of NADPH by UPLC-MS analysis; format: ADME; settings: read-out: Stability; method in brief: as §1
# [14] = Toxicity in Swiss Webster mouse infected with Trypanosoma cruzi Y trypomastigotes assessed as appearance of clinical symptoms at 25 mg/kg, po administered twice daily via gavage for 5 days starting from 5 days post-infection and measured daily up to 40 days post-infection; format: organism-based; settings: in vivo
# Method in brief: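 Male Swiss Webster mice were infected i.p. with 10⁴ Y-strain trypomastigotes and treated by oral gavage for 5 days from 5 dpi. Regimens were 25 mg/kg b.i.d. (10% EtOH/citrate vehicle) or benznidazole 100 mg/kg s.i.d. Body weight and visual clinical signs were monitored, with daily mortality checks up to 40 dpi. There were six mice per group.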
# Trypanosoma cruzi [15] = assay: as §2, with “daily via gavage” for “daily”, “starting from 5” for “with 2”, “post-infection” for “interval for 3 cycles”, “microscopic method relative to control” for “microscopy”; format: functional; design: scale not given: the % may be the effect or the level left
# Method in brief: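 Male Swiss Webster mice (18-20 g, six per group) were infected i.p. with 10⁴ Y-strain bloodstream trypomastigotes. Treatment began at 5 dpi, only in mice with detectable parasitemia. Dosing was 25 mg/kg b.i.d. by oral gavage for 5 days, using a 2.0 mg/mL formulation in 10% EtOH, 0.1 M citrate pH 3.02. Parasites in 5 μL tail-vein blood were counted microscopically up to 30 dpi, against vehicle-treated infected mice.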
# [16] = Drug metabolism in dog liver microsomes assessed as CYP450-mediated metabolism by measuring parent compound remaining at 5 uM incubated for 15 mins in presence of NADPH by UPLC-MS analysis; format: ADME, Canis lupus familiaris; settings: read-out: Stability; method in brief: as §1
# Cytochrome P450 [17] = biological target: T1, Cytochrome P450; assay: Drug metabolism in human liver S9 fraction assessed as CYP450-mediated metabolism by measuring parent compound remaining at 5 uM incubated for 30 mins in presence of NADPH by UPLC-MS analysis; format: ADME, subcellular; settings: read-out: Stability; method in brief: as §1
# Trypanosoma cruzi [18] = assay: In vivo antitrypanosomal activity against Trypanosoma cruzi Y trypomastigotes infected in Swiss mouse assessed as mouse survival at 25 mg/kg, po administered twice daily for 5 days with 2 days interval for 3 cycles and measured […]; format: functional, organism-based; method in brief: as §3
# [19] = Drug metabolism in mouse liver microsomes assessed as UGT-mediated metabolism by measuring compound remaining at 5 uM incubated for 30 mins in presence of UDPGA by UPLC-MS analysis; format: ADME; settings: read-out: Stability; method in brief: as §1
# [20] = biological target: UDP-glucuronosyltransferases (UGTs) (Homo sapiens, UniProt O60656+O75310+O75795+P06133+P0DTE4+P0DTE5+P16662+P19224+P22309+P22310+P35503+P35504+P36537+P54855+Q6UWM9+Q9BY64+Q9HAW7+Q9HAW8+Q9HAW9); assay: Drug metabolism in human liver S9 fraction assessed as UGT-mediated metabolism by measuring compound remaining at 5 uM incubated for 60 mins in presence of UDPGA by UPLC-MS analysis; format: ADME, subcellular; settings: read-out: Stability; method in brief: as §1
# [21] = Cytotoxicity against human MRC5 SV2 cells assessed as reduction in cell viability incubated for 3 days by resazurin dye based assay; settings: MRC-5 SV2, 72 h
compound,measurement,setting,value
Nc1ccnc2c1c(I)cn2[C@@H]1O[C@H](CO)[C@@H](O)[C@H]1O,EC50,Trypanosoma cruzi [1],> 70 µM
same,"remaining at 0.5 h, 5 µM",[2],96%
same,"remaining at 1 h, 5 µM",[3],85%
same,EC50,L929,> 200 µM
same,Activity,[4],Non-Toxic
same,"remaining at 0.25 h, 5 µM",[5],94%
same,Activity,Trypanosoma cruzi [6],Active
same,"remaining at 0.25 h, 5 µM",Cytochrome P450 [7],99%
same,EC50,Trypanosoma cruzi [8],0.089 µM
same,"remaining at 0 min, 5 µM",[9],100%
same,EC50,[10],> 400 µM
same,"remaining at 1 h, 5 µM",Cytochrome P450 [11],92%
same,"remaining at 0.5 h, 5 µM",[12],87%
same,"remaining at 0 min, 5 µM",[13],100%
same,Activity,[14],Non-Toxic
same,Activity,Trypanosoma cruzi [15],100%
same,"remaining at 0.25 h, 5 µM",[16],97%
same,"remaining at 0.5 h, 5 µM",Cytochrome P450 [17],96%
same,Activity,Trypanosoma cruzi [18],inactive
same,"remaining at 0.5 h, 5 µM",[19],103%
same,"remaining at 1 h, 5 µM",[20],100%
same,EC50,[21],> 64 µM
